Measurements from PMC5161575 (Nature, 2016).
Changes are numbered by the printed parent chain. Names may count otherwise. Read-outs that look alike come from different tables or passages of the source. Each block holds one molecule with its values, some of them ahead of it.

How the values were obtained:
[1] = biological target: KSR2 in purified KSR2-MEK1 complexes (Homo sapiens, UniProt Q6VAB6); test: ATP^biotin probe-labelling competition; format: binding
[2] = test system: KSR-stimulated MEK and ERK phosphorylation in 293H cells; test: KSR-driven MAPK signalling reconstitution; format: cell-based; conditions: 5 μM, 2 h
[3] = test system: Phospho-AMPK in HCT116 cells; test: phospho-AMPK western blot; format: cell-based; conditions: co-treatment with trametinib, 48 h
Summary of the method: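 HCT116 cells received test compound and/or a MEK inhibitor for 48 h. Lysates were western blotted for phospho-AMPK, phospho-ERK and total MEK, with primary antibodies overnight in 5% BSA TBS-T. Signal was detected by chemiluminescence on a CCD imager, and band intensities were quantified.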

[4] = test system: BRAF(V600E)-induced MAPK activation in 293H cells; test: BRAF; format: cell-based; conditions: 5 μM, 2 h
Summary of the method: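 They were then exposed for 2 h to DMSO or 5μM test compound, alongside a reference RAF inhibitor. Cells were collected and western blotted for phospho-MEK1/2 (Ser218/Ser222) and phospho-ERK1/2 (T202/Y204). Primary antibodies were applied overnight in 5% BSA TBS-T.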

[5] = test system: ERK phosphorylation in HCT-116 cells; test: phospho-ERK western blot; format: cell-based; conditions: APS-2-79 treatment
BRAF(F667E) + KSR2:MEK1 = BRAF(F667E) + KSR2:MEK1 (Homo sapiens, UniProt Q6VAB6); test: bio-layer inferometry; format: binding; conditions: compound 25 μM
[6] = test system: MEK phosphorylation by BRAF or CRAF; test: RAF phosphorylation assay of KSR2-MEK1 or MEK1 in vitro; format: biochemical; conditions: KSR absent or KSR2(A690F) mutant; compound 1 μM
[7] = biological target: MEK phosphorylation by BRAF or CRAF (Homo sapiens, UniProt Q6VAB6); test: as above; format: biochemical; conditions: KSR2-MEK1; compound 1 μM
MEK1 = MEK1 (Oryctolagus cuniculus, UniProt P29678); test: ATP^biotin probe-labelling competition; format: binding, rabbit; conditions: read-out: IC50 (ATP), MEK1; free ATP vs 2 μM ATP^biotin, KSR2-MEK1 complexes
Summary of the method: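 The probe transfers desthio-biotin onto active-site lysines of both KSR2 and MEK1. Biotin, total MEK and total KSR detected by western blot, giving probe-labelling versus ATP level for each partner.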

MEK1 (1-393) = MEK1 (1-393) (rabbit, UniProt P29678 1-393); test: BLI
KSR2(KD):MEK1 complex = KSR2(KD):MEK1 complex (human | rabbit, UniProt Q6VAB6 634-950; P29678 1-393); test: BLI

Molecule: COc1cc2ncnc(Nc3ccc(Oc4ccccc4)cc3)c2cc1OC.Cl [APS-1-68-2, 6,7-Dimethoxy-N-(4-phenoxyphenyl)quinazolin-4-amine hydrochloride]
KSR2-MEK1 probe competition (in words) [1]: competitor of probe-labelling

Molecule: COc1ccc(Nc2ncnc3cc(OC)c(OC)cc23)cc1.Cl [APS-1-70-1, 6,7-Dimethoxy-N-(4-methoxyphenyl)quinazolin-4-amine hydrochloride]
KSR2-MEK1 probe competition (in words) [1]: greatly diminished competition

Molecule: COc1cc2ncnc(Nc3ccc(OCc4ccccc4)cc3)c2cc1OC.O=C(O)C(F)(F)F [APS-2-12, N-(4-(Benzyloxy)phenyl)-6,7-dimethoxyquinazolin-4-amine 2,2,2-trifluoroacetate]
KSR2-MEK1 probe competition (in words) [1]: diminished

Molecule: COc1cc2nccc(Nc3ccc(Oc4ccccc4)cc3)c2cc1OC.Cl [APS-2-16, 6,7-Dimethoxy-N-(4-phenoxyphenyl)quinolin-4-amine hydrochloride]
KSR2-MEK1 probe competition (in words) [1]: moderately tolerated

Molecule: COc1cc2ncnc(Nc3ccc(Oc4ccccc4)cc3C)c2cc1OC.O=C(O)C(F)(F)F [APS-2-79, 6,7-Dimethoxy-N-(2-methyl-4-phenoxyphenyl)quinazolin-4-amine 2,2,2-trifluoroacetate]
KSR-stimulated MEK and ERK phosphorylation ([2]; KSR(A690F) mutant): significantly diminished the activity
KSR-stimulated MEK and ERK phosphorylation ([2]; wild-type KSR): suppressed
Phospho-AMPK [3]: remains unchanged
BRAF(V600E)-induced MAPK activation [4]: does not affect
enhancement in the IC90 of trametinib on ERK phosphorylation [5]: twofold enhancement
assembly of BRAF(F667E) and KSR2-MEK1 (in words) (BRAF(F667E) + KSR2:MEK1): did not associate
MEK phosphorylation by RAF [6]: inactive
KSR-stimulated MEK phosphorylation by RAF [7]: markedly reduced

B2: B-RAF(F667E) (in the modified variant for E. coli expression) (enzyme)
chain: RDSSDDWEIPDGQITVGQRIGSGSFGTVYKGKWHGDVAVKMLNVTAPTPQQLQAFKNEVGVLRKTRHVNILLFMGYSTKPQLAIVTQWCEGSSLYHHLHASETKFEMKKLIDIARQTARGMDYLHAKSIIHRDLKSNNIFLHEDNTVKIGDFGLATVKSRWSGSHQFEQLSGSILWMAPEVIRMQDSNPYSFQSDVYAFGIVLYELMTGQLPYSNINNRDQIIEMVGRGSLSPDLSKVRSNCPKRMKRLMAECLKKKRDERPSFPRILAEIEELARELSG
modifications: biotinylated with EZ-Link Sulfo-NHS-Biotin
Kd (KSR2(KD):MEK1 complex): 1.99 µM

Results, then the molecule that gave them:

KSR2-MEK1 probe competition (in words) [1]: greatly diminished competition
Molecule: COc1cc2ncnc(Nc3ccc(O)cc3)c2cc1OC.Cl [APS-1-82-1, 4-((6,7-Dimethoxyquinazolin-4-yl)amino)phenol hydrochloride]

KSR2-MEK1 probe competition (in words) [1]: greatly diminished
Molecule: COc1cc2/c(=N/c3ccc(Oc4ccccc4)cc3)ncn(C)c2cc1OC [APS-3-6, (Z)-N-(6,7-Dimethoxy-1-methylquinazolin-4(1H)-ylidene)-4-phenoxyaniline]

IC50 [1]: > 10 µM
KSR2-MEK1 probe competition (in words) [1]: essentially inactive
assembly of BRAF(F667E) and KSR2-MEK1 (in words) (BRAF(F667E) + KSR2:MEK1): did not impede
Molecule: COc1cc2ncnc(Nc3ccc(Oc4ccccc4)c(C)c3C)c2cc1OC.Cl [APS-3-77, N-(2,3-Dimethyl-4-phenoxyphenyl)-6,7-dimethoxyquinazolin-4-amine hydrochloride]

IC50 ([1]; read-out: IC50 (ATP), KSR2, free ATP vs 2 μM ATP^biotin, KSR2-MEK1 complexes): 86 µM
IC50 (MEK1): 133 µM
Molecule: Nc1ncnc2c1ncn2[C@@H]1O[C@H](COP(=O)(O)OP(=O)(O)OP(=O)(O)O)[C@@H](O)[C@H]1O [ATP, reference compound]

Kd (MEK1 (1-393)): 0.051 µM
B1: B-RAF (modified variant for high-yield expression in E. coli) (enzyme)
chain: B2 chain with E224F
modifications: biotinylated with EZ-Link Sulfo-NHS-Biotin
